Shown are actives, neighbours in structure and some others; about 4.1% of the full set was active somewhere.
MrgX1 allo act – human MrgX1 positive allosteric modulation, primary screen; Q96LB2; MrgX1-HEK293, Fluo-4 calcium flux, FDSS; hits give high values; B-score at 10 µM; 310,000 compounds, 0.63% hits; AID 588675;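 active means plate-corrected calcium response at least 3 library SD above typical, normal starting fluorescence, not activating the receptor alone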;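 further: compound read alongside a low EC10 to EC30 dose of BAM8-22 agonist; peak minus trough fluorescence over baseline measured at the second addition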
Kir21 inh – Kir2.1 (mouse) channel inhibition; P35561; HEK293-Kir2.1, FluxOR thallium flux fluorescence; hits give low values; B-score at 10 µM; 310,000 compounds, 0.85% hits; AID 1672;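 active means fluorescence ratio B-score at or below minus 3 SD of library scores, with starting-brightness B-score within 2 SD, cut at about -4.2 in these data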;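 further: channel flux triggered by added potassium and thallium sulfate stimulus; B-score of peak minus minimum fluorescence over baseline after thallium stimulus; more negative B-score means stronger Kir2.1 block with less thallium influx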
Target sequence (P35561 whole entry, looked up): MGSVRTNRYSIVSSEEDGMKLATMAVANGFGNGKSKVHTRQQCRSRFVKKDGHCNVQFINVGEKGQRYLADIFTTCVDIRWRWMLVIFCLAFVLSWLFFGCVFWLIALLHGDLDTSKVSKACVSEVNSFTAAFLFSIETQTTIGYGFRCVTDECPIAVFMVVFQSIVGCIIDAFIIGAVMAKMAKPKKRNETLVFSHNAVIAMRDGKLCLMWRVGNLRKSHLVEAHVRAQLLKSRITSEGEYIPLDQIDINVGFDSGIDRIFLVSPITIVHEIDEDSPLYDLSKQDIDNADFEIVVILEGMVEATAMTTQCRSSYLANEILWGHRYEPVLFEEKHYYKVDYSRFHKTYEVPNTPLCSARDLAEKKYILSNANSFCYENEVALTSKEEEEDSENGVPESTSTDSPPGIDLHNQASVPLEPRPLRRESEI
RGS4 pot – RGS4 potentiation or activation | HEK293 M3R/inducible RGS4, carbachol calcium flux Fluo4; hits give low values | B-score at 10 µM | 310,000 compounds, 0.92% hits;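 active means B-score of the integrated calcium signal more than 4 SD below the library mean, with starting fluorescence not abnormally high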;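 further: negative B-score means reduced calcium response which marks RGS4 activation or potentiation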
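Assay system: HEK293 FlpIn-TREx cells, stable M3R, doxycycline-inducible RGS4 / Probe or stimulus: carbachol, ECmax concentration / Times: overnight RGS4 induction, 30 min dye load 37 °C, 20 min compound RT / Signal: kinetic calcium fluorescence imaging with Fluo4-AM dye, 2 µM / Measure: Agonist-evoked peak-minus-minimum fluorescence over baseline, integrated ratio, B score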
MrgX1 antagonist – antagonists of human MrgX1 receptor; Q96LB2; MRGX1-HEK293 calcium flux, Fluo-4, BAM8-22 antagonism; hits give low values; B-score at 10 µM; 310,000 compounds, 1.3% hits; AID 588676;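 active means calcium-response B-score plate-corrected more than 3 library SD below zero, starting fluorescence within 5 deviations, no agonist response on first addition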;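 further: peak minus trough fluorescence over baseline after final BAM8-22 challenge near maximal dose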
RGS4 block – inhibitors of human RGS4; HEK293 M3R/RGS4 inducible, Fluo-4 calcium flux; hits give high values; triggered by carbachol at its EC20; B-score at 10 µM; 310,000 compounds, 0.45% hits; AID 463165;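 active means B-score, a plate-corrected calcium signal, over three deviations above library mean, with baseline fluorescence within five deviations of library mean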;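 further: RGS4 expression induced by doxycycline in cells with stable M3 receptor; B-score is computed from the integrated fluorescence ratio over baseline after carbachol; higher B-score means a larger calcium signal and so more RGS4 inhibition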
MrgX1 agonist – activates human MrgX1 receptor signaling; B-score at 10 µM; Q96LB2; 310,000 compounds, 0.44% hits; MrgX1-HEK293 cells, Fluo-4 calcium fluorescence, agonist mode; hits give high values;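 active means calcium response B-score plate-corrected fluorescence ratio at least 3 library SD, with starting fluorescence B-score inside 5 SD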
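Material: HEK293 cells stably expressing human MrgX1 receptor | Quantity: 15,000 cells per well | Times: Cells plated overnight, dye loaded 0.5 h 37 °C, 0.5 h room temperature | Measured by: Kinetic Fluo-4 NW fluorescence of intracellular calcium | Control set: Positive and negative controls per plate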
RGS4 act valid – confirmation of RGS4 activators; shares compounds with RGS4 pot; HEK293 M3R/RGS4 inducible, carbachol calcium flux Fluo4; inhibition, % at 10 µM; 1,100 compounds, 89% hits; AID 602282;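 active means inhibition above 3 SD of the buffer control wells, cut at about 41% in these data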;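 further: signal is the integrated peak-minus-minimum Fluo4 fluorescence over baseline ratio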
RGS4 act ctr – activity in cells without induced RGS4 expression; shares compounds with RGS4 pot; HEK293 M3R non-induced RGS4, Fluo4 calcium flux; after carbachol challenge at its EC90; inhibition, % at 10 µM; 1,100 compounds, 82% hits;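 active means inhibition exceeding 3 SD of buffer-only control wells, cut at about 26% in these data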;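 further: percent drop in integrated peak-minus-baseline over baseline Fluo4 ratio after carbachol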
An asterisk follows results filed as active; i = inactive; / = not tested or not shown.

SMILES | MrgX1 allo act | Kir21 inh | RGS4 pot | MrgX1 antagonist | RGS4 block | MrgX1 agonist | RGS4 act valid | RGS4 act ctr
O=C(COc1ccccc1)Nc1ccccc1N1CCN(c2ccc(F)cc2)CC1 | i | -0.28 | -9.1* | i | i | i | 61.0* | 0.0
CCN(CC)CCC(O)(c1ccccc1)C1CCCCC1 (stereo unspecified) | i | -0.47 | -9.26* | i | i | i | 92.0* | 92.3*
O=C(Nc1cccnc1)c1cc(-c2ccc(Br)cc2)nc2ccccc12 | i | -0.16 | -13.3* | i | i | i | 91.5* | 75.8*
COC(=O)c1cc(F)c(-n2cncn2)c(F)c1 | i | -0.04 | i | i | i | i | / | /
Cc1ccc(F)c(NC(=O)c2cncn2-c2ccccc2)c1 | i | 0.96 | i | i | i | i | / | /
O=C(NCCc1ccc(F)cc1)c1cccc(NC(=O)c2ccccc2)c1 | i | -1.66 | -7.66* | i | i | i | 55.5* | 0.0
COc1ccccc1N1CCN(C(=O)CSc2nc3ccccc3nc2N2CCC(C)CC2)CC1 | i | -1.06 | -7.66* | i | i | i | 43.5* | 0.0
Nc1c(C(=O)Nc2ccccc2F)sc2nc(-c3cccnc3)ccc12 | i | 0.02 | i | i | i | i | / | /
CC(=O)OC(C(=O)NC1CCCCC1)c1cccc(F)c1 (stereo unspecified) | i | -0.04 | i | i | i | i | / | /
Cc1cc(C)c(OCC(=O)Nc2cccc(NC(=O)c3ccco3)c2)c(Br)c1 | i | -0.15 | -7.78* | i | i | i | 90.5* | 51.8*
CCOC(=O)C1CCN(C(=O)c2ccc3c(c2)S(=O)(=O)c2ccccc2C3=O)CC1 | i | 0.32 | i | i | i | i | / | /
CCCN1CCN(CCCNC(=O)c2ccc3c(Cl)c4c(nc3c2)CCCC4)CC1 | i | -0.99 | -8.12* | i | i | i | 93.5* | 62.3*
Nc1nc(F)nc2c1ncn2[C@@H]1O[C@H](CO)[C@@H](O)[C@@H]1O | i | -0.19 | i | i | i | i | / | /
CCOC(=O)c1cnc(SC)nc1N1CCCC1 | i | -0.55 | i | i | i | i | / | /
CCOC(=O)C1=C(CC)Nc2ccccc2N=C1NC(=O)c1oc2ccccc2c1C | i | -0.04 | -12.1* | i | i | i | 84.0* | 52.3*
OCCC1CN(Cc2ccc(-c3ccco3)cc2)CCN1Cc1ccsc1 (stereo unspecified) | i | -4.52* | -7.74* | i | i | i | 73.5* | 83.8*
O=C(Nc1ccc(OCC(F)(F)C(F)F)c(C(F)(F)F)c1)c1ccccc1 | i | 0.73 | i | i | i | i | / | /
O=c1c2ccccc2sn1-c1ccc(S(=O)(=O)N2CCCC2)cc1 | i | 0.74 | i | i | i | i | / | /
CC(C)CN1CCNC(=O)C1CC(=O)NCCc1ccc(C(F)(F)F)cc1 (stereo unspecified) | i | -1.18 | i | i | i | i | / | /
CCN(CC)S(=O)(=O)c1ccc(C(=O)OCC(=O)NC2CCCC2)cc1 | i | -0.01 | i | i | i | i | / | /
Cc1c(C(=O)OC(C)CCN(C)C)oc2ccccc12 (stereo unspecified) | i | -0.78 | -11.2* | i | i | i | 93.0* | 82.3*
COC(=O)CSc1nc(SCc2ccccc2Cl)nc2c1CCCC2 | i | 0.13 | -8.01* | i | i | i | 47.5* | 83.8*
COc1ccc(/C=C/CN2CCCC(CCC(=O)NCc3ccc(F)c(F)c3)C2)cc1 (stereo unspecified) | i | -4.9* | -7.82* | i | i | i | 91.5* | 87.3*
CCOC(=O)C1CCN(c2c(C(=O)c3ccccc3)cnc3ccc(CC)cc23)CC1 | i | 1.09 | -7.7* | i | i | i | 90.0* | 42.8*

Screening results deposited in PubChem by Johns Hopkins Ion Channel Center.
